The record followed here is ChEMBL document CHEMBL2176870 (J Med Chem, 2012).

The nature of series [1]: Cytotoxicity against human HepG2 cells. The series is classed as cell-based. Particulars: read-out: ED50 (the source's name).
The target of series [2] is T1, Enoyl-[acyl-carrier-protein] reductase [NADPH] FabI (Staphylococcus aureus, UniProt Q6GI75).
T1 sequence (Q6GI75 whole entry): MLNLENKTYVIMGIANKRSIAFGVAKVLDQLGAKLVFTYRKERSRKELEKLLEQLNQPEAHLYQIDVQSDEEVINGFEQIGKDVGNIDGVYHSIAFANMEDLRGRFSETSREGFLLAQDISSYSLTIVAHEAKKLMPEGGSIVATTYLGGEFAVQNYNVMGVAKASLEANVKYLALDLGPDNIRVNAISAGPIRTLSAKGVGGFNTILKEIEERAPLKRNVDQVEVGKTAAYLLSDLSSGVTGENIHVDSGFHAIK
Kind of series: Inhibition of Staphylococcus aureus recombinant FabI using trans-2-octenoyl N-acetylcysteamine thioester as substrate preincubated for 60 mins. Put shortly:
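Recombinant S. aureus FabI (2 nM) in 50 mM ADA pH 6.5, 1 mM DTT, 0.006% Triton X-100, 50 mM NaCl. Preincubated 60 min at room temperature with 40 μM NADPH, 10 μM NADP+ and inhibitor in DMSO. Reaction started with 100 μM t-o-NAC. Inhibition versus untreated samples; IC50 by Langmuir fit.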

For another series, the system named is Streptococcus pneumoniae. Kind of series: Antibacterial activity against Streptococcus pneumoniae D39 after 18 hrs by broth microdilution method. The series is classed as functional. Particulars: D39, 18 h. Put shortly:
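CLSI broth microdilution with 2-fold dilutions from 0.06 to 64 μg/mL. Cation-adjusted Mueller–Hinton broth with 2.5% lysed horse blood, inoculum 5 × 10^5 CFU/mL, grown at 35 °C for 18 h in 5% CO2. MIC is the lowest concentration showing no visible growth.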
(Dilution methods test growth across graded concentrations, often in twofold steps.)

The subject of a further series is Enterococcus faecalis. Kind of series: Antibacterial activity against Enterococcus faecalis ATCC 29212 after 18 hrs by broth microdilution method. The series is classed as functional. Particulars: ATCC 29212, 18 h. Put shortly:
(§1)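 CLSI broth microdilution with serial 2-fold dilutions from 0.06 to 64 μg/mL. Cation-adjusted Mueller–Hinton broth, inoculum 5 × 10^5 CFU/mL, incubated at 35 °C for 18 h. MIC taken as the lowest concentration with no visible growth.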

The test system of series [3] is Escherichia coli. Kind of series: Antibacterial activity against Escherichia coli C7 after 18 hrs by broth microdilution method. The series is classed as functional. Particulars: C7, 18 h.
For series [4], the system named is Staphylococcus aureus. Kind of series: Antibacterial activity against Staphylococcus aureus CIP54.146 after 18 hrs by broth microdilution method. The following applies: CIP54.146, 18 h. The series is classed as functional. In a few lines: as §1
The next series concerns Proteus mirabilis. Kind of series: Antibacterial activity against Proteus mirabilis. The series is classed as functional.
Series [5] has as its system Escherichia coli. Description: Antibacterial activity against Escherichia coli. The series is classed as functional.
The next series concerns Moraxella catarrhalis. Description: Antibacterial activity against Moraxella catarrhalis. The series is classed as functional.
Another series deals with Haemophilus influenzae. Kind of series: Antibacterial activity against Haemophilus influenzae. The series is classed as functional.
Another series deals with Neisseria meningitidis. Kind of series: Antibacterial activity against Neisseria meningitidis. The series is classed as functional.
The subject of a further series is Neisseria gonorrhoeae. Description: Antibacterial activity against Neisseria gonorrhoeae. The series is classed as functional.
Series [6] deals with Staphylococcus haemolyticus. Kind of series: Antibacterial activity against methicillin-resistant Staphylococcus haemolyticus. The series is classed as functional.
Series [7] deals with Staphylococcus epidermidis. Description: Antibacterial activity against methicillin-resistant Staphylococcus epidermidis. The series is classed as functional.
Series [8] relates to Staphylococcus aureus. Kind of series: Antibacterial activity against methicillin-susceptible Staphylococcus aureus. The series is classed as functional.
Series [9] deals with Staphylococcus aureus. Description: Antibacterial activity against methicillin-resistant Staphylococcus aureus. The series is classed as functional.
For series [10], the system named is Staphylococcus aureus. Kind of series: Antibacterial activity against community acquired methicillin-resistant Staphylococcus aureus. The series is classed as functional.
In series [11] the test system is Staphylococcus aureus. Kind of series: Antibacterial activity against methicillin-resistant Staphylococcus aureus NRS385 infected in Swiss mouse. The series is classed as functional. In a few lines:
(§2)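 Murine lethal systemic infection by intraperitoneal MRSA challenge. A single subcutaneous dose was given 5 min after infection.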

For series [12], the system named is Staphylococcus aureus. Description: Antibacterial activity against methicillin-resistant Staphylococcus aureus NRS384 infected in Swiss mouse. The series is classed as functional. Put shortly:
as §2

Series [13] relates to Staphylococcus aureus. Description: Antibacterial activity against methicillin-resistant Staphylococcus aureus NRS382 infected in Swiss mouse. The series is classed as functional. Put shortly:
as §2

Molecules are shown by their SMILES. In brackets after ≈: the same amount, converted by molar mass.

A word on the IC50: it is the concentration needed to halve the response being measured. As a reminder, the MIC is the lowest concentration that inhibits growth of the organism. The low end stands for inhibition by little substance, the high end for a need for much substance. With `CCc1cc(OC)c(Oc2ccc(C(N)=O)cc2F)cc1F`, the CC50 in series [1] was > 32 µg/mL. Besides, in series [2], the IC50 was 21000 nM. For the same molecule, the MIC against Streptococcus pneumoniae, in the series with Enterococcus faecalis, with Escherichia coli [3] and against Staphylococcus aureus [4] was > 32 µg/mL throughout.

Turning to `CCc1cc(O)c(Oc2ccc(C#N)cc2F)cc1F`, the CC50 in series [1] is 16 µg/mL (≈ 58.1 µM). Besides, the IC50 in series [2] was 31 nM. Further, the MIC is 8 µg/mL (≈ 29.1 µM) in the series with Streptococcus pneumoniae, 32 µg/mL (≈ 116 µM) in the series on Enterococcus faecalis, 1 µg/mL (≈ 3.63 µM) against Escherichia coli [3] and 0.062 µg/mL (≈ 0.225 µM) against Staphylococcus aureus [4].

For the molecule `C[C@H]1COc2c(N3CCN(C)CC3)c(F)cc3c(=O)c(C(=O)O)cn1c23.C[C@H]1COc2c(N3CCN(C)CC3)c(F)cc3c(=O)c(C(=O)O)cn1c23.O` [LEVOFLOXACIN], the MIC90 with Proteus mirabilis is 0.06 µg/mL; against Escherichia coli [5], ≥ 16 µg/mL; with Moraxella catarrhalis, 0.03 µg/mL; in the series with Haemophilus influenzae it was 0.03 µg/mL; against Neisseria meningitidis it was ≤ 0.008 µg/mL; with Neisseria gonorrhoeae it was 0.5 µg/mL.

As to `CCc1cc(O)c(Oc2ccc(C(=O)O)cc2F)cc1F`, the CC50 in series [1] was > 32 µg/mL. In addition, in series [2], the IC50 stood at 180 nM. For the same molecule, the MIC is > 32 µg/mL against Streptococcus pneumoniae, > 32 µg/mL with Enterococcus faecalis, > 32 µg/mL in the series on Escherichia coli [3] and 8 µg/mL (≈ 27.2 µM) against Staphylococcus aureus [4].

Turning to `CCc1cc(O)c(Oc2ccc[nH]c2=O)cc1F`, the IC50 in series [2] is > 100000 nM. Moreover, the MIC against Streptococcus pneumoniae, in the series on Enterococcus faecalis, against Escherichia coli [3] and against Staphylococcus aureus [4] was > 32 µg/mL each time.

Take `CCc1cc(O)c(Oc2cccnc2F)cc1F`: the IC50 in series [2] came out at 13 nM. In addition, the minimum inhibitory concentration (MIC) against Streptococcus pneumoniae was > 32 µg/mL; against Enterococcus faecalis, > 32 µg/mL; against Escherichia coli [3] it was 0.25 µg/mL (≈ 0.995 µM); in the series on Staphylococcus aureus [4], 0.062 µg/mL (≈ 0.247 µM).

On to `CC(=O)NC[C@H]1CN(c2ccc(N3CCOCC3)c(F)c2)C(=O)O1` [LINEZOLID], for which the MIC90 in series [6] is 1 µg/mL (≈ 2.96 µM); in [7] it was 1 µg/mL (≈ 2.96 µM); against Staphylococcus aureus [8] it was 2 µg/mL (≈ 5.93 µM); in the series with Staphylococcus aureus [9], ≥ 16 µg/mL; with Staphylococcus aureus [10], 2 µg/mL (≈ 5.93 µM).

With `CCc1cc(O)c(Oc2ccc(C(=O)N3CCNC(=O)C3)cc2F)cc1F`, the CC50 in series [1] is > 32 µg/mL. Besides, the MIC against Streptococcus pneumoniae is > 32 µg/mL; against Enterococcus faecalis it was > 32 µg/mL; against Escherichia coli [3], 4 µg/mL (≈ 10.6 µM); in the series with Staphylococcus aureus [4] it was 0.25 µg/mL (≈ 0.664 µM).

For the molecule `CCc1cc(O)c(Oc2ccccc2)cc1F`, the CC50 in series [1] stood at 16 µg/mL (≈ 68.9 µM). Further, the IC50 in series [2] was 37 nM. Besides, the MIC in the series with Streptococcus pneumoniae amounted to 16 µg/mL (≈ 68.9 µM); against Enterococcus faecalis, 32 µg/mL (≈ 138 µM); in the series with Escherichia coli [3] it was 1 µg/mL (≈ 4.31 µM); in the series with Staphylococcus aureus [4], 0.062 µg/mL (≈ 0.267 µM).

Turning to `CCc1ccc(Oc2ccc(C(=O)CCCO)cc2)c(O)c1`, in series [1], the CC50 worked out at 16 µg/mL (≈ 53.3 µM). Moreover, the IC50 in series [2] stood at 48 nM. In addition, the minimum inhibitory concentration (MIC) against Streptococcus pneumoniae was 16 µg/mL (≈ 53.3 µM); against Enterococcus faecalis, > 32 µg/mL; against Escherichia coli [3], 4 µg/mL (≈ 13.3 µM); with Staphylococcus aureus [4], 0.062 µg/mL (≈ 0.206 µM).

Turning to `CCc1cc(O)c(Oc2ccc(C(=O)NC)cc2F)cc1F`, the CC50 in series [1] is > 32 µg/mL. Also, in [2], the IC50 was 82 nM. Further, the MIC is > 32 µg/mL in the series on Streptococcus pneumoniae, > 32 µg/mL against Enterococcus faecalis, 8 µg/mL (≈ 26 µM) in the series with Escherichia coli [3] and 1 µg/mL (≈ 3.25 µM) against Staphylococcus aureus [4].

`CCc1cc(O)c(Oc2cccnc2N)cc1F`: in series [2], the IC50 worked out at 56 nM. Besides, the MIC was > 32 µg/mL against Streptococcus pneumoniae, > 32 µg/mL against Enterococcus faecalis, 0.25 µg/mL (≈ 1.01 µM) with Escherichia coli [3] and 0.5 µg/mL (≈ 2.01 µM) with Staphylococcus aureus [4].

The ED50 is the midpoint of the dose-response relation. A higher ED50 goes with weaker potency. Regarding `CN[C@H](CC(C)C)C(=O)N[C@H]1C(=O)N[C@@H](CC(N)=O)C(=O)N[C@H]2C(=O)N[C@H]3C(=O)N[C@H](C(=O)N[C@H](C(=O)O)c4cc(O)cc(O)c4-c4cc3ccc4O)[C@H](O)c3ccc(c(Cl)c3)Oc3cc2cc(c3O[C@@H]2O[C@H](CO)[C@@H](O)[C@H](O)[C@H]2O[C@H]2C[C@](C)(N)[C@H](O)[C@H](C)O2)Oc2ccc(cc2Cl)[C@H]1O` [VANCOMYCIN], the ED50 with Staphylococcus aureus [11] stood at 5 mg/kg; in the series with Staphylococcus aureus [12], 9.4 mg/kg; with Staphylococcus aureus [13], 6 mg/kg.

As to `CCc1cc(O)c(Oc2ccccc2F)cc1F`, the CC50 in series [1] amounted to 16 µg/mL (≈ 63.9 µM). Further, the IC50 in series [2] came to 8 nM. For the same molecule, the MIC amounted to 32 µg/mL (≈ 128 µM) against Streptococcus pneumoniae, 32 µg/mL (≈ 128 µM) against Enterococcus faecalis, 0.25 µg/mL (≈ 0.999 µM) in the series with Escherichia coli [3] and 0.031 µg/mL (≈ 0.124 µM) in the series on Staphylococcus aureus [4].

As to `CCc1ccc(Oc2ccc(C(=O)N3CCNC(=O)C3)cc2F)c(O)c1`, in [1], the CC50 is > 32 µg/mL. Further, the IC50 in [2] stood at 28 nM. The MIC in the series with Streptococcus pneumoniae is > 32 µg/mL; in the series on Enterococcus faecalis it was > 32 µg/mL; with Escherichia coli [3] it was 8 µg/mL (≈ 22.3 µM); in the series on Staphylococcus aureus [4], 1 µg/mL (≈ 2.79 µM).

As to `Oc1cc(Cl)ccc1Oc1ccc(Cl)cc1Cl` [TRICLOSAN], the CC50 in series [1] was determined as 2 µg/mL (≈ 6.91 µM). Moreover, the MIC against Streptococcus pneumoniae amounted to 8 µg/mL (≈ 27.6 µM); in the series on Enterococcus faecalis it was 2 µg/mL (≈ 6.91 µM); with Escherichia coli [3], 0.125 µg/mL (≈ 0.432 µM); in the series on Staphylococcus aureus [4], 0.031 µg/mL (≈ 0.107 µM).
